From article PMC7569488 (Science signaling, 2020)
Positions count from the first letter of the chain named.

Columns and labels:
MKP3 and MKP1 = details: cited from earlier work
MKP5-CD [1] = molecular target: T1, MKP5-CD (Homo sapiens, UniProt Q9Y6W6); experiment: Malachite green phosphatase assay with p38α MAPK phosphopeptide substrate; format: biochemical
T1 sequence (Q9Y6W6 320-467): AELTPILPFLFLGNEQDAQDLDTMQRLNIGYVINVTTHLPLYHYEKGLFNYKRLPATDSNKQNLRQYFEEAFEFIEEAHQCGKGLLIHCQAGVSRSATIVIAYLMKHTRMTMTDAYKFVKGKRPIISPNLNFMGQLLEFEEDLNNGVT

PTP-1B = molecular target: T2, PTP-1B (Homo sapiens, UniProt P18031); experiment: Phosphatase selectivity assay, PTP-1B; format: biochemical
T2 sequence (P18031 1-435): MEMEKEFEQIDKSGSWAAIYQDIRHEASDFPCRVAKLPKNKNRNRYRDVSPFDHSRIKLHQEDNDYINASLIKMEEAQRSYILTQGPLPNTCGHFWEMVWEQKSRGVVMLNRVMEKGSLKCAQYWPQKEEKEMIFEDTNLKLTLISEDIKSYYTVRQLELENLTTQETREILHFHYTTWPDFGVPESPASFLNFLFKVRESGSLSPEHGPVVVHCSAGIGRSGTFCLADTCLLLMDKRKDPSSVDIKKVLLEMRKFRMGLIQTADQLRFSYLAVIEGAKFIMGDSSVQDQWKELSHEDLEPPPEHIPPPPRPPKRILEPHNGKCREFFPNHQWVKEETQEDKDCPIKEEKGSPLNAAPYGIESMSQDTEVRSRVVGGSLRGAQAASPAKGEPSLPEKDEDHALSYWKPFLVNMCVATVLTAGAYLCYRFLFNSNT

MKP3 = experiment: DiFMUP phosphatase assay, MKP3; format: biochemical; details: DiFMUP substrate
MKP7 = experiment: p38α MAPK phosphopeptide phosphatase assay, MKP7; format: biochemical; details: p38α MAPK phosphopeptide substrate
Outline: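 MKP7-CD (residues 156-301) and MKP5-CD were E. coli-expressed and thrombin-cleaved. Each was assayed with the p38α MAPK diphosphopeptide DDE(Nle)(pT)G(pY)VATR, and released phosphate was detected by malachite green. Activity was normalized to DMSO control and fit to a hyperbolic inhibition equation. The IC50 for MKP7-CD was compared with the IC50 for MKP5-CD.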

MKP5-CD [2] = molecular target: T1, MKP5-CD; experiment: Phosphate sensor steady-state kinetic assay with full-length p38α MAPK substrate; format: biochemical
MKP5-CD [3] = molecular target: T1, MKP5-CD; experiment: DiFMUP steady-state kinetic assay; format: biochemical; details: DiFMUP substrate
MKP5-CD [4] = molecular target: T1, MKP5-CD; experiment: Transient stopped-flow kinetic assay with DiFMUP; format: biochemical
MKP5 single mutant M431L = molecular target: T3, MKP5 single mutant M431L (Homo sapiens, UniProt Q9Y6W6, M431L); experiment: Malachite green assay, MKP5 M431L mutant; format: biochemical
T3 sequence (Q9Y6W6 320-467 M431L): T1 sequence (Q9Y6W6 320-467) with M112L

MKP5 single mutant T432D = molecular target: T4, MKP5 single mutant T432D (Homo sapiens, UniProt Q9Y6W6, T432D); experiment: Malachite green assay, MKP5 T432D mutant; format: biochemical
T4 sequence (Q9Y6W6 320-467 T432D): T1 sequence (Q9Y6W6 320-467) with T113D

[5] = molecular target: T5, MKP5 M431L/T432D double mutant (Homo sapiens, UniProt Q9Y6W6, M431L/T432D); experiment: Malachite green assay, MKP5 M431L/T432D double mutant; format: biochemical; details: p38α MAPK phosphopeptide
T5 sequence (Q9Y6W6 320-467 M431L/T432D): T1 sequence (Q9Y6W6 320-467) with M112L, T113D

[6] = tested on: MKP5-CD Tyr^435 mutants (alanine, serine, tryptophan); experiment: Binding and inhibition experiments with Tyr435 mutants; format: biochemical, human; details: Y435A, Y435S, Y435W
[7] = tested on: MKP5 mutants M431L, T432D and M431L/T432D; experiment: Binding affinity for Met431/Thr432 mutants; set-up: species or system human
p38α MAPK [8] = experiment: p38α MAPK activation in C2C12 myoblasts; format: cell-based, mouse; details: highest concentration of Compound 1, dose-dependent
Outline: (§1)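 C2C12 myoblasts (ATCC) were treated with test compound (0, 10, 25, 50 μM) overnight, serum-starved 4 h, lysed and immunoblotted. Antibodies: phospho-ERK1/2 Thr202/Tyr204, phospho-JNK Thr183/Tyr185, phospho-p38α Thr180/Tyr182, plus the matching total proteins. The pMAPK/MAPK ratio was quantified by direct fluorescence imaging. Four independent experiments; means ± SEM; two-tailed t-test.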

JNK [9] = experiment: JNK activation in C2C12 myoblasts; format: cell-based, mouse; details: highest concentration of Compound 1
Outline: as §1

ERK1/2 [10] = experiment: ERK1/2 activation in C2C12 myoblasts; format: cell-based, mouse; details: even at the highest concentration
Outline: as §1

C2C12 myoblasts [11] = experiment: C2C12 myoblast proliferation; format: cell-based, mouse; details: C2C12, 72 hr
C2C12 myoblasts [12] = experiment: C2C12 myoblast differentiation; format: cell-based, mouse; details: C2C12, 72 h
Outline: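 C2C12 myoblasts were plated in growth medium, then switched to DMEM with 0.1% FBS, 5 μg/mL insulin and 5 μg/mL selenium, plus DMSO vehicle or test compound. Differentiation ran 72 hr. Cells were stained with MF20 antibody (myosin heavy chain) and DAPI. Fusion index = % of nuclei in myotubes with ≥2 nuclei over total nuclei, counted from ≥10 fields. Means ± SEM; two-tailed t-test.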

Smad2 = experiment: TGF-β1-mediated Smad2 phosphorylation in MEFs; format: cell-based, mouse; details: TGF-β1 1 ng/ml 10 minutes
p38α MAPK [13] = experiment: p38α MAPK phosphorylation in MEFs; format: cell-based, mouse
Outline: (§2)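 Mouse embryo fibroblasts were derived from Mkp5+/+ and Mkp5−/− embryos (days 13-14) and spontaneously immortalized. Cells were treated with test compound overnight, serum-starved 4 h, then stimulated with TGF-β1 (1 ng/ml) for 10 min. Lysates were immunoblotted for phospho- and total MAPK, and the ratio was quantified by fluorescence imaging. 3-6 independent experiments; means ± SEM; t-test.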

JNK [14] = experiment: JNK phosphorylation in MEFs; format: cell-based, mouse
Outline: as §2

ERK1/2 [15] = experiment: ERK1/2 phosphorylation in MEFs; format: cell-based, mouse; details: Mkp5−/− MEFs
Outline: as §2

Solubility = format: physicochemical

O=C1/C(=C/c2ccccc2)C(NC2CCCCC2)c2ccccc21 (centres unmarked) [BCI]
relative potency MKP3 versus MKP1 (MKP3 and MKP1): relative equipotency

CSc1scc2c1-c1nc(SCC(=O)C(C)(C)C)ncc1CC2 [Compound 1, 3,3-dimethyl-1-((9-(methylthio)-5,6-dihydrothieno[3,4-h]quinazolin-2-yl)thio)butan-2-one]
IC50 (MKP5-CD [1]; IC50 against MKP5-CD, p38α MAPK phosphopeptide substrate): ~3.9 µM | extent of inhibition of MKP5-CD phosphatase activity (MKP5-CD [1]; p38α MAPK phosphopeptide): did not fully inhibit | IC50 (PTP-1B): > 100 µM | increase in IC50 for MKP3 relative to MKP5 (MKP3): at least 16 fold | increase in IC50 for MKP7 relative to MKP5 (MKP7): at least 16 fold | Ki (MKP5-CD [2]): 8.9 ± 2.2 µM | α (mixed-mechanism inhibition) (MKP5-CD [2]; full-length p38α MAPK substrate): ≈ 17.4 | α (mixed mechanism of inhibition) (MKP5-CD [3]): 4.2 | fold change of burst rate (k1) (MKP5-CD [4]; 20 and 40 μM Compound 1): 7 fold | burst rate (k1) in the presence of Compound 1 (MKP5-CD [4]; 20 and 40 μM Compound 1 (8.4 ± 0.2 s^−1 without)): 1.2 ± 0.02 s⁻¹ | IC50 (MKP5 single mutant M431L): 99 µM | IC50 (MKP5 single mutant T432D): 61 µM | inhibition of MKP5 M431L/T432D double mutant [5]: nearly abolished inhibition | binding to and inhibition of Tyr435 mutants [6]: capable of binding to and inhibiting the activity of only the Y435W mutant | binding affinity for M431L, T432D and M431L/T432D mutants [7]: Concomitant reductions in the binding affinity | activation of p38α MAPK (p38α MAPK [8]): up to 4 fold | JNK activation (JNK [9]): up to 2 fold | activation of ERK1/2 (ERK1/2 [10]): did not alter the activation of ERK1/2 | myoblast proliferation (BrdU-positive cells) (C2C12 myoblasts [11]): did not affect C2C12 myoblast proliferation | myoblast differentiation (myotube fusion index) (C2C12 myoblasts [12]): significantly increased | TGF-β1-mediated Smad2 phosphorylation (Smad2; Mkp5+/+ MEFs): inhibited TGF-β1-mediated Smad2 phosphorylation | TGF-β1-mediated Smad2 phosphorylation (Smad2; Mkp5−/− MEFs): failed to inhibit Smad2 phosphorylation further | phosphorylation of p38α MAPK (p38α MAPK [13]; Mkp5−/− MEFs): did not result in additional phosphorylation | phosphorylation of p38α MAPK (p38α MAPK [13]; wild type MEFs): dose-dependent increase | phosphorylation of JNK (JNK [14]; Mkp5−/− MEFs): did not result in additional phosphorylation | phosphorylation of JNK (JNK [14]; wild type MEFs): dose-dependent increase | ERK1/2 phosphorylation (ERK1/2 [15]): unaffected | solubility (Solubility): modest solubility
